Measurements as given in ChEMBL document CHEMBL5058577, “EUbOPEN Chemogenomics Library 2 (Multiplex)” (2022).

Test system: Fibroblast
Assay: Multiplex assay against human fibroblast
Assay type: toxicity, cell-based
Outline: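 Cells stained live at seeding with Hoechst33342, BioTracker Green Microtubule Cytoskeleton Dye, MitoTracker Red and Annexin V Alexa Fluor 680 were imaged on a CQ1 microscope at 37°C and 5% CO2 after compound addition. Their classification by CellPathfinder machine-learning gating ran from Hoechst high-intensity objects versus normal cells, to healthy, pyknosed or fragmented nuclei among normal cells, to mitotic or apoptotic among pyknosed cells. Tubulin, mitochondrial-mass and membrane-permeability phenotypes are per cents of healthy-nucleus cells.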

[1] = 12 h, 1 µM, compound concentration 1 uM, replicate 1
[2] = 12 h, 1 µM, compound concentration 1 uM, replicate 2
[3] = 12 h, 10 µM, compound concentration 10 uM, replicate 1
[4] = 12 h, 10 µM, compound concentration 10 uM, replicate 2
[5] = 24 h, 1 µM, compound concentration 1 uM, replicate 1
[6] = 24 h, 1 µM, compound concentration 1 uM, replicate 2
[7] = 24 h, 10 µM, compound concentration 10 uM, replicate 1
[8] = 24 h, 10 µM, compound concentration 10 uM, replicate 2
[9] = 48 h, 1 µM, compound concentration 1 uM, replicate 1
[10] = 48 h, 1 µM, compound concentration 1 uM, replicate 2
[11] = 48 h, 10 µM, compound concentration 10 uM, replicate 1
[12] = 48 h, 10 µM, compound concentration 10 uM, replicate 2

Cc1nn(C)c2nc(NNC(=O)Nc3cc(Cl)nc(Cl)c3)cc(C(C)C)c12
Population Apoptotic (%) [1]: 62%
Population Fragmented Nuclei (%) [1]: 15%
Population Healthy Nuclei (%) [1]: 68%
Population Hoechst High Intensity Objects (%) [1]: 3%
Population Membrane Permeable-Phenotype (%) [1]: 0%
Population Mitochondria Different-Phenotype (%) [1]: 4%
Population Mitotic Cells (%) [1]: 37%
Population Normal (%) [1]: 96%
Population Pyknosed Nuclei (%) [1]: 15%
Population Tubulin-Different-Phenotype (%) [1]: 27%
Total Cell Count [1]: 178
Population Apoptotic (%) [2]: 37%
Population Fragmented Nuclei (%) [2]: 31%
Population Healthy Nuclei (%) [2]: 53%
Population Hoechst High Intensity Objects (%) [2]: 2%
Population Mitochondria Different-Phenotype (%) [2]: 7%
Population Mitotic Cells (%) [2]: 62%
Population Normal (%) [2]: 97%
Population Tubulin-Different-Phenotype (%) [2]: 46%
Total Cell Count [2]: 179
Population Apoptotic (%) [3]: 53%
Population Fragmented Nuclei (%) [3]: 12%
Population Healthy Nuclei (%) [3]: 63%
Population Hoechst High Intensity Objects (%) [3]: 3%
Population Membrane Permeable-Phenotype (%) [3]: 2%
Population Mitochondria Different-Phenotype (%) [3]: 15%
Population Mitotic Cells (%) [3]: 46%
Population Normal (%) [3]: 96%
Population Pyknosed Nuclei (%) [3]: 23%
Population Tubulin-Different-Phenotype (%) [3]: 89%
Total Cell Count [3]: 139
Population Apoptotic (%) [4]: 21%
Population Fragmented Nuclei (%) [4]: 33%
Population Healthy Nuclei (%) [4]: 56%
Population Hoechst High Intensity Objects (%) [4]: 7%
Population Membrane Permeable-Phenotype (%) [4]: 5%
Population Mitochondria Different-Phenotype (%) [4]: 6%
Population Mitotic Cells (%) [4]: 78%
Population Normal (%) [4]: 92%
Population Pyknosed Nuclei (%) [4]: 10%
Total Cell Count [4]: 140
Population Apoptotic (%) [5]: 59%
Population Fragmented Nuclei (%) [5]: 18%
Population Healthy Nuclei (%) [5]: 68%
Population Hoechst High Intensity Objects (%) [5]: 1%
Population Membrane Permeable-Phenotype (%) [5]: 1%
Population Mitochondria Different-Phenotype (%) [5]: 3%
Population Mitotic Cells (%) [5]: 40%
Population Normal (%) [5]: 98%
Population Pyknosed Nuclei (%) [5]: 12%
Population Tubulin-Different-Phenotype (%) [5]: 29%
Total Cell Count [5]: 176
Population Apoptotic (%) [6]: 62%
Population Fragmented Nuclei (%) [6]: 21%
Population Hoechst High Intensity Objects (%) [6]: 2%
Population Membrane Permeable-Phenotype (%) [6]: 2%
Population Mitochondria Different-Phenotype (%) [6]: 6%
Population Mitotic Cells (%) [6]: 37%
Population Normal (%) [6]: 97%
Population Pyknosed Nuclei (%) [6]: 9%
Population Tubulin-Different-Phenotype (%) [6]: 50%
Total Cell Count [6]: 174
Population Apoptotic (%) [7]: 52%
Population Fragmented Nuclei (%) [7]: 12%
Population Healthy Nuclei (%) [7]: 69%
Population Hoechst High Intensity Objects (%) [7]: 4%
Population Membrane Permeable-Phenotype (%) [7]: 1%
Population Mitochondria Different-Phenotype (%) [7]: 22%
Population Mitotic Cells (%) [7]: 47%
Population Normal (%) [7]: 95%
Population Pyknosed Nuclei (%) [7]: 18%
Population Tubulin-Different-Phenotype (%) [7]: 95%
Total Cell Count [7]: 130
Population Apoptotic (%) [8]: 25%
Population Fragmented Nuclei (%) [8]: 28%
Population Healthy Nuclei (%) [8]: 61%
Population Hoechst High Intensity Objects (%) [8]: 8%
Population Membrane Permeable-Phenotype (%) [8]: 0%
Population Mitochondria Different-Phenotype (%) [8]: 6%
Population Mitotic Cells (%) [8]: 75%
Population Normal (%) [8]: 91%
Population Pyknosed Nuclei (%) [8]: 9%
Population Tubulin-Different-Phenotype (%) [8]: 89%
Total Cell Count [8]: 132
Population Apoptotic (%) [9]: 71%
Population Fragmented Nuclei (%) [9]: 18%
Population Healthy Nuclei (%) [9]: 73%
Population Hoechst High Intensity Objects (%) [9]: 1%
Population Membrane Permeable-Phenotype (%) [9]: 1%
Population Mitochondria Different-Phenotype (%) [9]: 2%
Population Mitotic Cells (%) [9]: 28%
Population Normal (%) [9]: 98%
Population Pyknosed Nuclei (%) [9]: 7%
Population Tubulin-Different-Phenotype (%) [9]: 30%
Total Cell Count [9]: 188
Population Apoptotic (%) [10]: 57%
Population Fragmented Nuclei (%) [10]: 34%
Population Healthy Nuclei (%) [10]: 62%
Population Hoechst High Intensity Objects (%) [10]: 2%
Population Membrane Permeable-Phenotype (%) [10]: 2%
Population Mitotic Cells (%) [10]: 42%
Population Normal (%) [10]: 97%
Population Pyknosed Nuclei (%) [10]: 3%
Population Tubulin-Different-Phenotype (%) [10]: 36%
Total Cell Count [10]: 184
Population Apoptotic (%) [11]: 93%
Population Fragmented Nuclei (%) [11]: 16%
Population Healthy Nuclei (%) [11]: 70%
Population Hoechst High Intensity Objects (%) [11]: 8%
Population Membrane Permeable-Phenotype (%) [11]: 2%
Population Mitochondria Different-Phenotype (%) [11]: 31%
Population Mitotic Cells (%) [11]: 6%
Population Normal (%) [11]: 91%
Population Pyknosed Nuclei (%) [11]: 13%
Population Tubulin-Different-Phenotype (%) [11]: 96%
Total Cell Count [11]: 129
Population Apoptotic (%) [12]: 62%
Population Fragmented Nuclei (%) [12]: 38%
Population Healthy Nuclei (%) [12]: 56%
Population Hoechst High Intensity Objects (%) [12]: 3%
Population Mitochondria Different-Phenotype (%) [12]: 5%
Population Mitotic Cells (%) [12]: 37%
Population Normal (%) [12]: 96%
Population Pyknosed Nuclei (%) [12]: 5%
Population Tubulin-Different-Phenotype (%) [12]: 85%
Total Cell Count [12]: 155
